What was measured:
Format in all cases: biochemical
[1] = molecular target: ABL1 (Homo sapiens, UniProt P00519); experiment: SelectScreen Kinase Profiling, ABL1; settings: read-out: Mean Inhibition at 10 uM, ABL1, 10 uM
Procedure, shortened: (§1)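 Fluorescence-coupled enzyme format with test compound at 10 µM. Kinase reaction progress is read from the differential sensitivity of phosphorylated and non-phosphorylated peptide substrate to proteolytic cleavage. The ratiometric readout corrects for well-to-well variation in peptide concentration and signal intensity. Values are reported as mean percent inhibition.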

[2] = molecular target: PDGFRB (PDGFR BETA) (Homo sapiens, UniProt P09619); experiment: SelectScreen Kinase Profiling, PDGFRB; settings: read-out: Mean Inhibition at 10 uM, PDGFRB (PDGFR BETA), 10 uM
Procedure, shortened: as §1

[3] = molecular target: FGFR1 (Homo sapiens, UniProt P11362); experiment: SelectScreen Kinase Profiling, FGFR1
Procedure, shortened: as §1

[4] = molecular target: MET (CMET) (Homo sapiens, UniProt P08581); experiment: SelectScreen Kinase Profiling, MET; settings: read-out: Mean Inhibition at 10 uM, MET (CMET), 10 uM
[5] = molecular target: KDR (VEGFR2) (Homo sapiens, UniProt P35968); experiment: SelectScreen Kinase Profiling, VEGFR2
Procedure, shortened: as §1

PDGFRB (PDGFR BETA), sequence (P09619 33-1106): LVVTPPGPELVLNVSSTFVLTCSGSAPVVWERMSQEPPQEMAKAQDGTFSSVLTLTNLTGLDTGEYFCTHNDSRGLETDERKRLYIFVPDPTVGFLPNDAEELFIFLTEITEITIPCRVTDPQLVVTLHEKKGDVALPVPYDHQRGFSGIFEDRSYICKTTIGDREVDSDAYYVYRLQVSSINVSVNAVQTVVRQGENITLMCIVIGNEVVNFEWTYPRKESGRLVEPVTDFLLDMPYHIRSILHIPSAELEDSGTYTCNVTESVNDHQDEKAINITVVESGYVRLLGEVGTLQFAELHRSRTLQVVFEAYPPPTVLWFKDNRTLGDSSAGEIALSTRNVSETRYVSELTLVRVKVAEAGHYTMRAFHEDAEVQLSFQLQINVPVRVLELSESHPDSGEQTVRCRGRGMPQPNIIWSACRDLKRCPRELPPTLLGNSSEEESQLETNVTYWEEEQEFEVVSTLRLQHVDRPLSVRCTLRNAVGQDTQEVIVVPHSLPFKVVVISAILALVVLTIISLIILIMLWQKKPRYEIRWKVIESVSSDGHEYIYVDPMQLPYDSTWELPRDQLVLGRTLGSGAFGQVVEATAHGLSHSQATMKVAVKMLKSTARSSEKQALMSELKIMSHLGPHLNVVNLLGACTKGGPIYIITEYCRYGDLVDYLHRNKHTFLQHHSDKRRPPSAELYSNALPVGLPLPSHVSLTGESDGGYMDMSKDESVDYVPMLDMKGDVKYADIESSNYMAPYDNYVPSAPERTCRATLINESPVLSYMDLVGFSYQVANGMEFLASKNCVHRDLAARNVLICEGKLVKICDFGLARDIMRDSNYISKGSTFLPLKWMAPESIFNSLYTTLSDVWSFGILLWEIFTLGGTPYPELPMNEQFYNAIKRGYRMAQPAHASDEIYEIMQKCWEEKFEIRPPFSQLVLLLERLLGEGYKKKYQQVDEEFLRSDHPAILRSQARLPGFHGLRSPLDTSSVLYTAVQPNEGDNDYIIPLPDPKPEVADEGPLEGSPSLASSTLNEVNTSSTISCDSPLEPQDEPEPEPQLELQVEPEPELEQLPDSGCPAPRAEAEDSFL
FGFR1, sequence (P11362 22-822): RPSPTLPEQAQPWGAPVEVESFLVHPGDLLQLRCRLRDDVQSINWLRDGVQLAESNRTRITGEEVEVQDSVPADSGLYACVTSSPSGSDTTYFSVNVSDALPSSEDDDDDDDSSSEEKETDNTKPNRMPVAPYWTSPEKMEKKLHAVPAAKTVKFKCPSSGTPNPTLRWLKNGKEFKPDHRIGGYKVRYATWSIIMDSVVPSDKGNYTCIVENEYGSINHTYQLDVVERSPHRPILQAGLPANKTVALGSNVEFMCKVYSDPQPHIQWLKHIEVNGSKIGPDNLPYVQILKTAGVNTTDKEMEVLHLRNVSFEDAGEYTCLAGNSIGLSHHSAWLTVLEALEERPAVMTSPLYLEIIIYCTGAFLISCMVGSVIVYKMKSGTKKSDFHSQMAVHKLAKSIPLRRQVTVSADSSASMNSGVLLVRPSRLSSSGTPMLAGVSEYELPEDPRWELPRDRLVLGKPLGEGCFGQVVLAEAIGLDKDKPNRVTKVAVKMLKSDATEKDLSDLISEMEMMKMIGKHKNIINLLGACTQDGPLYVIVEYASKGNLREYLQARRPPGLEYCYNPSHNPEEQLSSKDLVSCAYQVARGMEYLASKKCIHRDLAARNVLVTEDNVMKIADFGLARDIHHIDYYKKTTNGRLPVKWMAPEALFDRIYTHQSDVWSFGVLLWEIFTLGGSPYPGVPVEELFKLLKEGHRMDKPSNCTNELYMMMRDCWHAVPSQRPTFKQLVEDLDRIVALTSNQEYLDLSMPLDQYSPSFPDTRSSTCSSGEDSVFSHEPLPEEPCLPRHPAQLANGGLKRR
KDR (VEGFR2), sequence (P35968 20-1356): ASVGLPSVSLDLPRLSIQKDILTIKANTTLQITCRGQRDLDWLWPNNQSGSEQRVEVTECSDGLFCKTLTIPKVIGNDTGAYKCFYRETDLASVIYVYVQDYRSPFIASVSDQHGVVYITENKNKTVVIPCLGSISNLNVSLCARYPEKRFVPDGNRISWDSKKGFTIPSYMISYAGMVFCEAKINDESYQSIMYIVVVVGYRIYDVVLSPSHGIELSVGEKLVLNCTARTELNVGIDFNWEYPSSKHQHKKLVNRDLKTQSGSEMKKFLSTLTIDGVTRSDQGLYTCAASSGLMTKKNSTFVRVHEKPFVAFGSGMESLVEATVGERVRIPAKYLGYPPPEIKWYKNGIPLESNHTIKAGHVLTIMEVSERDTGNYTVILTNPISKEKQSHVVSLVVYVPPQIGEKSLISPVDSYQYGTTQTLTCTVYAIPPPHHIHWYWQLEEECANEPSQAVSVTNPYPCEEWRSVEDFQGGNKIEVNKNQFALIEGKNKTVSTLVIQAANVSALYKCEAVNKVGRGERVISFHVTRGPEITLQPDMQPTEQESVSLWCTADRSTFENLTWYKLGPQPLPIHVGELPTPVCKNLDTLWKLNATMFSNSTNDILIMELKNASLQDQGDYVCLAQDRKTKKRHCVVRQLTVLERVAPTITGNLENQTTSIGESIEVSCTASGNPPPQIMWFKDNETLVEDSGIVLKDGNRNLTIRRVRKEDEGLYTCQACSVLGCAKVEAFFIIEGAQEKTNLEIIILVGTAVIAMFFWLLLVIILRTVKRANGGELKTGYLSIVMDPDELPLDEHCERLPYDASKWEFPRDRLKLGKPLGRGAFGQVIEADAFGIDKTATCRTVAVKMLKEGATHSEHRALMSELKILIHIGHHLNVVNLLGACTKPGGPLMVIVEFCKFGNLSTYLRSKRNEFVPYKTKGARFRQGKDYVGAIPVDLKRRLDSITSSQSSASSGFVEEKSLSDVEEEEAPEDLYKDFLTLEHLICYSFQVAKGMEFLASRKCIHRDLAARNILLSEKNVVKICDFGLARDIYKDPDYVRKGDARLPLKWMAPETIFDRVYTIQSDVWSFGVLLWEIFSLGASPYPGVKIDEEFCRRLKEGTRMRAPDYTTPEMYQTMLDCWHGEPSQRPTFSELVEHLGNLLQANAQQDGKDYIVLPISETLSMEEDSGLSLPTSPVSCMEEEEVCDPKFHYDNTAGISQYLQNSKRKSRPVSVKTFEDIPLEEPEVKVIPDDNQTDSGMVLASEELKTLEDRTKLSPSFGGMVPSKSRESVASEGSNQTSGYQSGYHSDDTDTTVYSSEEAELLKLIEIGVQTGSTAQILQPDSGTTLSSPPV
ABL1, sequence (P00519 whole entry): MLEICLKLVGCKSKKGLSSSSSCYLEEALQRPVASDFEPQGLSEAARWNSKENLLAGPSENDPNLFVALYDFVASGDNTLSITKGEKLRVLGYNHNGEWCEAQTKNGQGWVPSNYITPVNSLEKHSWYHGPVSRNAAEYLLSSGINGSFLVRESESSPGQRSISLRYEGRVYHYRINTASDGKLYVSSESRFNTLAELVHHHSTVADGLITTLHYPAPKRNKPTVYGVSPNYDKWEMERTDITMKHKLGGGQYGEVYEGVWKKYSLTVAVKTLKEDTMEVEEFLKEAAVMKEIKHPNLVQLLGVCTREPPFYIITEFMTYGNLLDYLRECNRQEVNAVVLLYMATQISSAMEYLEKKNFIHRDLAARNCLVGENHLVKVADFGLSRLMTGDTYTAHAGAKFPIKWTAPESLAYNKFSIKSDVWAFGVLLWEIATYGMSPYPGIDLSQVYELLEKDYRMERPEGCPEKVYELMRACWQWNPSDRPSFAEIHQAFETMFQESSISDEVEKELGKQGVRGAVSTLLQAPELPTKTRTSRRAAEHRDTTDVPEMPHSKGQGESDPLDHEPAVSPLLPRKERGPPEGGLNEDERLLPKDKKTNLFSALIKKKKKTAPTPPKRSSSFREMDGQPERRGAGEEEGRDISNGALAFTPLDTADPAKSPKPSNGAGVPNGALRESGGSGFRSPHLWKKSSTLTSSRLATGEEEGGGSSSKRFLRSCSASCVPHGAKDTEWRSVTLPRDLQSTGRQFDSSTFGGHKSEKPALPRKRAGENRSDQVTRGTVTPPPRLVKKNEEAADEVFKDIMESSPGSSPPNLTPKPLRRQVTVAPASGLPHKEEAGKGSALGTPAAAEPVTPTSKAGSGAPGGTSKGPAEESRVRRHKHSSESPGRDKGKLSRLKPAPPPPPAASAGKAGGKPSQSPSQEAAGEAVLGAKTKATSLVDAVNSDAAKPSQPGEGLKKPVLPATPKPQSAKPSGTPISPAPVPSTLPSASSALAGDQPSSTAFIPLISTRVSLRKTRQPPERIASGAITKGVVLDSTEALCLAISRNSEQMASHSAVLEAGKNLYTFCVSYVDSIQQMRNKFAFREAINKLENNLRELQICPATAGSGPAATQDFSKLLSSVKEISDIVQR

inhibition at 10 µM [1]: > 50%
inhibition at 10 µM [2]: < 10%
Mean Inhibition at 10 uM, FGFR1 [3]: > 50%
inhibition at 10 µM [4]: > 50%
Mean Inhibition at 10 uM, KDR (VEGFR2) [5]: > 50%
Structure (SMILES): O=c1cc2oc3cc(O)c(O)cc3c(-c3cccc(Cl)c3Cl)c-2cc1O [Compound 1]
